Assay results reported in the M2OR odorant receptor database.

Legend:
Details in all cases: stereoisomer not certain
[1] = molecular target: T1, OR2A7 (Homo sapiens) (UniProt Q96R45)
T1 sequence (whole entry): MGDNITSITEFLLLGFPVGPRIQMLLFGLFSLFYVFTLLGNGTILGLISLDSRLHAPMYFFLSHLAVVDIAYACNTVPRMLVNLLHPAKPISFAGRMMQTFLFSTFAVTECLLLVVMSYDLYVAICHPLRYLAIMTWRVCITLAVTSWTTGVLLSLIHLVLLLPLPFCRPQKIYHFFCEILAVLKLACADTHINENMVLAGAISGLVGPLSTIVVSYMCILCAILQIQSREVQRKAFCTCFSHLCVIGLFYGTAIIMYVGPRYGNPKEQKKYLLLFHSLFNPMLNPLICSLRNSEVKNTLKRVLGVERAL
Method in brief: (§1)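 Each receptor–molecule pair is labelled responsive or non-responsive (inactive) according to whether the original authors judged the measured signal statistically different from baseline. The data were taken from the main text and supplementary material of published papers and checked for typos and inconsistencies. Assay methods differed by source, with transient luciferase assays in mammalian cell lines being common.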

[2] = molecular target: OR2AE1 (Homo sapiens) (UniProt Q8NHA4)
Method in brief: as §1

[3] = molecular target: OR2AG1 (Homo sapiens) (UniProt Q9H205)
Method in brief: as §1

[4] = molecular target: OR2AG2 (Homo sapiens) (UniProt A6NM03)
Method in brief: as §1

[5] = molecular target: OR2AJ1 (Homo sapiens) (UniProt Q8NGZ0)
Method in brief: as §1

[6] = molecular target: OR2AK2 (Homo sapiens) (UniProt Q8NG84)
Method in brief: as §1

[7] = molecular target: OR2AP1 (Homo sapiens) (UniProt Q8NGE2)
Method in brief: as §1

[8] = molecular target: OR2AT4 (Homo sapiens) (UniProt A6NND4)
Method in brief: as §1

[9] = molecular target: T2, OR2B11 (Homo sapiens) (UniProt Q5JQS5)
T2 sequence (whole entry): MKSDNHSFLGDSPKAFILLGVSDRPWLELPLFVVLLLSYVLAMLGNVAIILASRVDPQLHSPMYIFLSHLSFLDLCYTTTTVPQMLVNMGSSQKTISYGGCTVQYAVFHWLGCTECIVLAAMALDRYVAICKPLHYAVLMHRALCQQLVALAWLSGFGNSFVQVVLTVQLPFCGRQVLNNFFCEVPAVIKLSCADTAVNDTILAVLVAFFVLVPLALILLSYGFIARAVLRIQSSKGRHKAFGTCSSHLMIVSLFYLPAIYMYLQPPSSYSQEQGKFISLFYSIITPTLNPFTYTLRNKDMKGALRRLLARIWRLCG
Method in brief: as §1

[10] = molecular target: OR2B2 (Homo sapiens) (UniProt Q9GZK3)
Method in brief: as §1

[11] = molecular target: OR2B6 (Homo sapiens) (UniProt P58173)
Method in brief: as §1

[12] = molecular target: T3, OR2C1 (Homo sapiens) (UniProt O95371)
T3 sequence (whole entry): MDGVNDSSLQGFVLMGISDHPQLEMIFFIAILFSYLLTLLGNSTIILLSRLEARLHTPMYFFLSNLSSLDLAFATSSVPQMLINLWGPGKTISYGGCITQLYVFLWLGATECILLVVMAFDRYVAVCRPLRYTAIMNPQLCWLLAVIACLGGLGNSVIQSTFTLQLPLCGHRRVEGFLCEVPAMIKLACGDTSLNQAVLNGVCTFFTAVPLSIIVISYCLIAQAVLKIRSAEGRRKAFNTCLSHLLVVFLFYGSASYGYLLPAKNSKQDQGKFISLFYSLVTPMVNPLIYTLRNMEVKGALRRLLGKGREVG
Method in brief: as §1

[13] = molecular target: T4, OR2B3 (Homo sapiens) (UniProt O76000)
T4 sequence (whole entry): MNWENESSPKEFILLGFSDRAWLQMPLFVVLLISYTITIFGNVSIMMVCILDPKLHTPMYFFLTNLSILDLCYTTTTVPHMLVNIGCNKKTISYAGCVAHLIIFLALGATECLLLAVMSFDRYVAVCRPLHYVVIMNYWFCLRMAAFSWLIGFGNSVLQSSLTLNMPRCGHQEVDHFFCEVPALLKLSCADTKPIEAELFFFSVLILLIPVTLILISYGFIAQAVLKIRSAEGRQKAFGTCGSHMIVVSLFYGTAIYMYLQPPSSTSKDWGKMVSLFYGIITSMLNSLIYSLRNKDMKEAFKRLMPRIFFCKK
Method in brief: as §1

[14] = test system: OR2BB
Method in brief: as §1
Target sequence in this assay (as listed by the source): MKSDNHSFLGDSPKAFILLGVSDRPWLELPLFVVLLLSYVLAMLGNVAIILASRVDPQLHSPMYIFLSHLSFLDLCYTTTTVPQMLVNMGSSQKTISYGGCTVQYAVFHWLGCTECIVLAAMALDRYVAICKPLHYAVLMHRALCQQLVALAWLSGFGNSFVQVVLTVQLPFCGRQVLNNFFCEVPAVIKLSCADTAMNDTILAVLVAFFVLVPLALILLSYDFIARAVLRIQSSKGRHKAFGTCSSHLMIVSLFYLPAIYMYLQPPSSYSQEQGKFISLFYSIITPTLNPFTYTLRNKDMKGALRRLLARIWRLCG

[15] = test system: OR2BB; remark: listed apart in the source
Method in brief: as §1
Target sequence in this assay (as listed by the source): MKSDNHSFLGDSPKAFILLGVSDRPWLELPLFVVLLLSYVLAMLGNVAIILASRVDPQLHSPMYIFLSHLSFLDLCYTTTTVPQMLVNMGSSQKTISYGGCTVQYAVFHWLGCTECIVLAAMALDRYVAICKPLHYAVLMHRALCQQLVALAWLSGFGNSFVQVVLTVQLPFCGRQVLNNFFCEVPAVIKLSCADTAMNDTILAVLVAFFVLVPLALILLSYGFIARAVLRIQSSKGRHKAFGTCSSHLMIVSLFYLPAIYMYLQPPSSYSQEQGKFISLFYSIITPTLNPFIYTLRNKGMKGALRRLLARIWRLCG

[16] = test system: OR2BB; remark: listed apart in the source
Method in brief: as §1
Target sequence in this assay (as listed by the source): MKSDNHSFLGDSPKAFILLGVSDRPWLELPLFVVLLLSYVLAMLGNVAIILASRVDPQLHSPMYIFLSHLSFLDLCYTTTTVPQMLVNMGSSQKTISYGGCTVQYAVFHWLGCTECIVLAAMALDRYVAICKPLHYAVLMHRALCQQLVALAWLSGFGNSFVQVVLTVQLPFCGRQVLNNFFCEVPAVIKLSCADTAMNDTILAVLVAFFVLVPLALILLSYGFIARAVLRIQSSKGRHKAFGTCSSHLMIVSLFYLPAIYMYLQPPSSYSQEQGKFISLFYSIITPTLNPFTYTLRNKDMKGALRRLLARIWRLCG

[17] = test system: OR2BB; remark: listed apart in the source
Method in brief: as §1
Target sequence in this assay (as listed by the source): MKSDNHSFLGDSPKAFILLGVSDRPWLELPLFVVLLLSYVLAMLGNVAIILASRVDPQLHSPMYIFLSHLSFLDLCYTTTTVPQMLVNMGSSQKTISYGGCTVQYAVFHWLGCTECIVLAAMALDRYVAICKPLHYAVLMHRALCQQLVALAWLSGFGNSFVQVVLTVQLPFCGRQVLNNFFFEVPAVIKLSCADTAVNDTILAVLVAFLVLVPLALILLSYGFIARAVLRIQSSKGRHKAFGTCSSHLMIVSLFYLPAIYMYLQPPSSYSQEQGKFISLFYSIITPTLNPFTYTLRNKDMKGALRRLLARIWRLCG

[18] = test system: OR2BB; remark: listed apart in the source
Method in brief: as §1
Target sequence in this assay (as listed by the source): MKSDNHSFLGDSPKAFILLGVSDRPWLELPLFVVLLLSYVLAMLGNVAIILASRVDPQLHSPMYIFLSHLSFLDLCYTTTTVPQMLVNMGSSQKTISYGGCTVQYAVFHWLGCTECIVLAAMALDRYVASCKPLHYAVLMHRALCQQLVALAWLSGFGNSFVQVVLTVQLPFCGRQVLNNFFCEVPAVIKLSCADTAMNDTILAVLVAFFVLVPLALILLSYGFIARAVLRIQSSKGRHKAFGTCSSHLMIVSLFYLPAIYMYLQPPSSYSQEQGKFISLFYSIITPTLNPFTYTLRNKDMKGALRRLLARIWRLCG

[19] = test system: OR2A5 I126V A202S A255T
Method in brief: as §1

[20] = test system: OR2A7
Method in brief: as §1

Measured: odorant receptor agonist call;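 further: active if original authors judged signal statistically different from baseline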

Sequence of OR2AP1 (Homo sapiens) (Q8NGE2 whole entry): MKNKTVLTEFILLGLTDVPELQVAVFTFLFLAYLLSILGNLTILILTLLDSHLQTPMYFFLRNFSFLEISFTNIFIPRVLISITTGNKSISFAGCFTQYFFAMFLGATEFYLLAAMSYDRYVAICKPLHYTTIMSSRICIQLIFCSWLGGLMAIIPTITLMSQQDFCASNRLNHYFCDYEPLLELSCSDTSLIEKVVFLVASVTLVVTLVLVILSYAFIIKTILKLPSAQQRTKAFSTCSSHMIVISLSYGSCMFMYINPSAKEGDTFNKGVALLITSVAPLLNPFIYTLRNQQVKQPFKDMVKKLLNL
Sequence of OR2AG2 (Homo sapiens) (A6NM03 whole entry): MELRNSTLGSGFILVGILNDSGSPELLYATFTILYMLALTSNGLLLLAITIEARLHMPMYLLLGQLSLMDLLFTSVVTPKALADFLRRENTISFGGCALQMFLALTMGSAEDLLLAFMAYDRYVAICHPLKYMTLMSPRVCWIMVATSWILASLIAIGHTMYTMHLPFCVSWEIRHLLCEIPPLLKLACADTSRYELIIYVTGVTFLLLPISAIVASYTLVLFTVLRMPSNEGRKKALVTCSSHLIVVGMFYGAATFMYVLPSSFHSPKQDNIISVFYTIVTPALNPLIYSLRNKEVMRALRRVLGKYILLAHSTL
Sequence of OR2B2 (Homo sapiens) (Q9GZK3 whole entry): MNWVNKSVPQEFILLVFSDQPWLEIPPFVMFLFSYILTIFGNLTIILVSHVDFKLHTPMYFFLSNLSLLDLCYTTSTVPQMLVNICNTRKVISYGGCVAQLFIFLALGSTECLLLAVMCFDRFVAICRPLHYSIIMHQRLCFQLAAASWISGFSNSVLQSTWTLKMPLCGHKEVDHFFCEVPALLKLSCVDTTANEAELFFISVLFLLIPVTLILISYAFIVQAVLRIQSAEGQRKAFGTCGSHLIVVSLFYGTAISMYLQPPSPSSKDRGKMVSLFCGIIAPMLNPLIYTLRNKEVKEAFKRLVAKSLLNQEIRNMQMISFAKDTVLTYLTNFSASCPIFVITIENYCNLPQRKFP
Sequence of OR2AE1 (Homo sapiens) (Q8NHA4 whole entry): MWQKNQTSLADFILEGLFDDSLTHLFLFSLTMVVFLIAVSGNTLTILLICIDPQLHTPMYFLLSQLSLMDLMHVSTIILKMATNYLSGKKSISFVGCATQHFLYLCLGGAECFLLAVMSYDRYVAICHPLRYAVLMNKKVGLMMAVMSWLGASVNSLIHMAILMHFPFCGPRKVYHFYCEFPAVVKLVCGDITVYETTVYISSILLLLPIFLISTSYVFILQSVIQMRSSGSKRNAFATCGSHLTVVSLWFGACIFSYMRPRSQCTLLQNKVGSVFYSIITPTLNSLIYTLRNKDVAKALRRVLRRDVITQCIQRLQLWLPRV
Sequence of OR2AT4 (Homo sapiens) (A6NND4 whole entry): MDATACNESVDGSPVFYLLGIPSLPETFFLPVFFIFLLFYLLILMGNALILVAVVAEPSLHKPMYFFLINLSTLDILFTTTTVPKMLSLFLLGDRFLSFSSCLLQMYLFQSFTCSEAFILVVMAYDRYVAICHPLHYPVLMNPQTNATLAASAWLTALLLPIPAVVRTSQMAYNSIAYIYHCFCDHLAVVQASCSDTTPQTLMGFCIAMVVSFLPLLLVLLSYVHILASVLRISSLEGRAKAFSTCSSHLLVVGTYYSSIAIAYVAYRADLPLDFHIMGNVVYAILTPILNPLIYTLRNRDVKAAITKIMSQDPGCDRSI
Sequence of OR2AK2 (Homo sapiens) (Q8NG84 whole entry): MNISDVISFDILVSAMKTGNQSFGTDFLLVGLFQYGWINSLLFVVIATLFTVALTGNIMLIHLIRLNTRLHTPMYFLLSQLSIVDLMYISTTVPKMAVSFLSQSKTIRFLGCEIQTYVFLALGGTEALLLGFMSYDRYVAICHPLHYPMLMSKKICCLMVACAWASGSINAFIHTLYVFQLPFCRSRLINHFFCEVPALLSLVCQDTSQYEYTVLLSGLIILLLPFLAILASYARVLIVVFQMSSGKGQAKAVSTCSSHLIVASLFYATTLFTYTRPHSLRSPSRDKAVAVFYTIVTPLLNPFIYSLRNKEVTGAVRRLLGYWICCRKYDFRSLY
Sequence of OR2B6 (Homo sapiens) (P58173 whole entry): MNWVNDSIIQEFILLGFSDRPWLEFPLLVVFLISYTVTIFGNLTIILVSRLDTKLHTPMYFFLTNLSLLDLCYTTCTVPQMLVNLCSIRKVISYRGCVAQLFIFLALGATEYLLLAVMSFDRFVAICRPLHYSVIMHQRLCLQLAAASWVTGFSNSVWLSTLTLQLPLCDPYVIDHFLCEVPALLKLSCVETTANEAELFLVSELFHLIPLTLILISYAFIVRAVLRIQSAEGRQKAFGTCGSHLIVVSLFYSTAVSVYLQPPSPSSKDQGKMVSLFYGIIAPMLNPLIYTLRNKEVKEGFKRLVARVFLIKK
Sequence of OR2AG1 (Homo sapiens) (Q9H205 whole entry): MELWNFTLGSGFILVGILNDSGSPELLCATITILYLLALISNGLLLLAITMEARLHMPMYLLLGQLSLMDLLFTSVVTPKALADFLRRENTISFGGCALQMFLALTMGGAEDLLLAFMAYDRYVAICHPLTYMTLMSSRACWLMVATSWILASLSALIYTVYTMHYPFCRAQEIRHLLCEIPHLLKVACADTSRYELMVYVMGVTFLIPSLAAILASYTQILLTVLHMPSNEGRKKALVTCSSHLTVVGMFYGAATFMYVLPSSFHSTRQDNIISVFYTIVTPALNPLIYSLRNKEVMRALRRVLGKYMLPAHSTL
Sequence of OR2AJ1 (Homo sapiens) (Q8NGZ0 whole entry): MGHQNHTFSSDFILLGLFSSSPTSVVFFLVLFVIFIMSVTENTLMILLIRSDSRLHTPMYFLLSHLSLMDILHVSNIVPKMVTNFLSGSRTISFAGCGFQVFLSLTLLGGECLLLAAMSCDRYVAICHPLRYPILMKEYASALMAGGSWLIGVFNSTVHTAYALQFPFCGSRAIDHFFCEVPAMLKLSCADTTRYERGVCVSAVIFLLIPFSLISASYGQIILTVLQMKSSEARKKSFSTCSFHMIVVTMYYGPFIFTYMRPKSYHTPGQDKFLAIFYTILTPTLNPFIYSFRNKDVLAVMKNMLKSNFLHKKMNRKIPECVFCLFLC
Sequence of OR2A7 (as listed by the source): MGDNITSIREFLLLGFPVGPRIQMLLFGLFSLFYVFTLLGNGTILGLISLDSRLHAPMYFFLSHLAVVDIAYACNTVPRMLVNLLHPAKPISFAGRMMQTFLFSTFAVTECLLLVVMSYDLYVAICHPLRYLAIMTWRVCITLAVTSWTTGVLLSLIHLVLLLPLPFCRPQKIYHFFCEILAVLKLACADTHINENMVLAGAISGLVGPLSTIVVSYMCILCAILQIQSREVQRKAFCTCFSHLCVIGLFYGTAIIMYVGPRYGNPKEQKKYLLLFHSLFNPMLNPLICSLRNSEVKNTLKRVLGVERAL

Cc1c([N+](=O)[O-])c(C)c([N+](=O)[O-])c(C(C)(C)C)c1[N+](=O)[O-]
not listed: [13] | [14] | [15] | [16] | [17] | [18] | [19] | [20]
inactive: all other assays above

C=CCc1ccc(OC)cc1
inactive: [13]

O=CC=Cc1ccccc1
inactive: [13] | [14] | [15] | [16] | [17]
active: [9] | [18]

C=CCc1ccccc1
inactive: [12]

O=Cc1ccccc1
inactive: [13]

COc1ccc(C=O)cc1
inactive: [1]

O=c1cc(O)c2ccccc2o1
inactive: [12]

C=CCOC(=O)Cc1ccccc1
not listed: [5] | [15] | [17] | [18]
inactive: all other assays above

Cc1cccc(C)c1
inactive: [1]

CCC1CCC(=O)O1 (configuration not stated)
inactive: [12]
